Shown is part of a subset that was picked to be rich in hits.
HCT116 bCat-KO = beta-catenin-lacking colon tumor cell growth suppression; HCT116 beta-catenin knockout viability, CellTiter-Glo, 60 h; hits give low values; viability, % at 10 µM; 1.5% of 140,000 active; AID 818;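 active = viability at or under a set limit, the compound median less 4 SD, cut at about 6% in these data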
HUVEC inhibit = human endothelial cell proliferation inhibition. HUVEC proliferation, CellTiter-Glo luminescence, 72 h; hits give low values. viability, % at 10 µM (by protocol). 1.1% of 86,000 active. AID 648;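 active = viability at or below 30%; inactive = viability above 30%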
HCT116 PTEN-null = suppresses growth of cells with PTEN deletion. viability, % at 10 µM. 1.2% of 140,000 active. HCT116 PTEN-null viability, CellTiter-Glo, 60 h; hits give low values;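 active = viability at or below a set limit, 4 SD under the median of all tested compounds, cut at about 3.7% in these data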;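 note: PTEN knockout HCT116 line with beta catenin targeted HCT116 as companion control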
H69AR growth 86K = growth inhibitors of human H69AR lung tumor cells; H69AR lung tumor viability, ATP luminescence, 72 h; hits give low values; viability, % at 10 µM; 6% of 85,000 active; AID 598;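 active = viability at or below 40%; inactive = viability above 40%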;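 note: multidrug resistant small cell line overexpressing MRP-1 efflux transporter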
Fibroblast inh = blocks proliferation of human lung fibroblasts | 1.1% of 85,000 active | viability, % at 10 µM | LL 47 human lung fibroblast viability, ATP luminescence; hits give low values;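 active = viability at or below 50% in the single dose screen; inactive = viability above 50%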;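 note: compound exposure lasted 72 h before the ATP readout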
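Material: human LL 47 lung fibroblast cells; quantity: 1,150 cells/well; medium: IMEM plus 15% FBS; doses: 0.1% DMSO in all compound wells; timing: overnight attachment after seeding, then 72 h compound exposure at 37 °C; detection: CellTiter-Glo luminescence; measure: % viability of median cell-only signal; controls: cell-only wells, no compound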
A number is an active result; - = inactive; . = not tested or not shown.

SMILES | HCT116 bCat-KO | HUVEC inhibit | HCT116 PTEN-null | H69AR growth 86K | Fibroblast inh
Oc1cnc2ccccc2c1CN1CCOCC1 | - | - | - | - | -
O=C(NCCc1ccccc1)c1cccc([N+](=O)[O-])c1 | - | . | - | . | .
O=C(Cc1ccccc1)NC1c2ccccc2-c2ccccc21 | - | . | - | . | .
COc1ccccc1Nc1ccc(S(=O)(=O)N2CCCCC2)cc1[N+](=O)[O-] | - | . | - | . | .
CCOc1cc(NC(=O)c2ccco2)c(OCC)cc1NC(=O)c1cc(OC)c(OC)c(OC)c1 | - | - | - | - | -
Cc1cc(Nc2cccc([N+](=O)[O-])c2)n2c(nc3ccccc32)c1C#N | 3.4 | . | - | . | .
CCCSc1nnc(Sc2nnnn2-c2ccccc2)s1 | - | 7.6 | - | 5.4 | -
COc1ccc([N+](=O)[O-])cc1N(CC(=O)NCC1CCCO1)S(C)(=O)=O (stereo not drawn) | - | . | - | . | .
O=C(COC(=O)c1ccccc1NCc1ccco1)Nc1ccc2c(c1)OCO2 | - | - | - | - | -
CCOC(=O)c1ccc2c(c1)NC(=O)C(N1CCN(c3ccc(OC)cc3)CC1)S2 (stereo not drawn) | - | - | - | 31 | 46
CCn1c(COc2ccccc2)nnc1SCC(=O)Nc1cc(C)ccc1OC | - | - | - | - | -
COc1ccccc1CNC(=O)c1cc2c(=O)n(C)c3ccccc3c2n1C | . | - | . | 26 | -
CC(C)(C)N(NC(=O)Nc1ccc(Cl)c(Cl)c1)C(=O)c1ccccc1 | - | . | 3.4 | . | .
O=C(N/N=C/c1ccc([N+](=O)[O-])o1)c1cc(-c2cccc(Br)c2)nc2ccccc12 | 1.8 | . | 1.7 | . | .
CSc1nc(N(C)C)nc(N2CC(=O)N(CCNS(=O)(=O)c3ccc(C)cc3)C2=N)n1 | - | . | - | . | .
COc1ccc(/C=C2/C(=O)OCc3cc(OC)c(OC)cc32)cc1 | - | . | - | . | .
CCCC(=O)Nc1ccc(C(=O)N/N=C/c2ccc([N+](=O)[O-])o2)cc1 | 2.7 | . | 1.9 | . | .
Cc1noc(C)c1S(=O)(=O)N1CCC(C(=O)N2CCN(c3ccccc3Cl)CC2)CC1 | - | - | - | 8.4 | -
CCSc1nnnn1-c1ccccc1 | - | - | - | - | -
COc1cc(NS(=O)(=O)c2ccc(N/C=C(\C=O)c3nc4ccccc4o3)cc2)nc(OC)n1 | - | . | - | . | .
C/C=C(/C(=C/C)c1ccc(O)cc1)c1ccc(O)cc1 | - | - | - | 21 | -
COc1ccc(OC)c(NC(=O)CSc2nnc(CNC(=O)COc3ccc(Cl)cc3)o2)c1 | - | - | - | - | -
COc1ccc(-c2cc(-c3ccccc3)c(C#N)c(S(C)=O)n2)cc1 (stereo not drawn) | 1.1 | 6.8 | 1.3 | 2.3 | 2.7
COc1ccc(C(c2nnnn2CC2CCCO2)N2CCN(c3ccccc3)CC2)cc1 (stereo not drawn) | - | . | - | . | .
Cc1ccc2nc(NC(=O)/C=C/c3ccc4c(c3)OCO4)sc2c1 | - | . | 1.2 | . | .
SMILES | HCT116 bCat-KO | HUVEC inhibit | HCT116 PTEN-null | H69AR growth 86K | Fibroblast inh
Cc1nn2c(-c3cccc(NC(=O)CSc4nc5ccccc5o4)c3)nnc2c2ccccc12 | - | - | - | 9.6 | -
C#CCSc1nccc(-c2nn(-c3ccc(C)cc3)ccc2=O)n1 | - | - | - | 17.2 | -
Cc1ccc2[nH]c(=O)c(CN(CCCN3CCOCC3)C(=O)Nc3cccc(Cl)c3)cc2c1 | - | 8.5 | - | 20.2 | -
O=c1cc(-c2c(F)c(F)c(F)c(F)c2F)oc2c(F)c(F)c(F)c(F)c12 | 1.6 | 1.6 | 1.5 | 1.0 | 17
Cc1ccc(C)c(CSc2nnc([C@@H](N)C(C)C)o2)c1 | - | - | - | - | -
CCc1cc[n+](C2=C([O-])c3ccccc3C(=O)/C2=N\S(=O)(=O)c2cccs2)cc1 | 2.8 | . | 3.2 | . | .
Cc1ccc2[nH]c3c(c2c1)CCCC3=O | - | 27 | - | - | -
CC(C)(C)CC(C)(C)NC(=S)NC1CCN(Cc2ccccc2)CC1 | - | . | - | . | .
CCOC(=O)c1c(NC(=O)C(F)(OC)C(F)(F)F)sc(C(=O)N2CCCCC2)c1C (stereo not drawn) | - | - | - | - | -
CC(C)c1ccccc1NC(=O)C1CN(S(=O)(=O)c2ccccc2)CCN1S(=O)(=O)c1ccccc1 (stereo not drawn) | - | . | - | . | .
O=C(CN(c1ccc(Cl)c(C(F)(F)F)c1)S(=O)(=O)c1ccccc1)N/N=C/c1cccc2c1OCCO2 | - | . | - | . | .
COc1ccc(N(C(=O)CCl)C(C(=O)NCCc2ccccc2)c2cccs2)cc1Cl (stereo not drawn) | 1.8 | . | 0.9 | . | .
CCc1nc2c(cnn2-c2ccc(Cl)cc2)c(=O)n1-c1ccc2c(c1)OCCO2 | 3.3 | - | - | - | -
COc1ccccc1NC(=O)Cn1nnc(-c2ccccc2NC(=O)c2cccs2)n1 | - | - | - | 30 | -
CCOC(=O)c1[nH]c(CSc2nnc(-c3ccc(OC)cc3)o2)c(C(=O)OCC)c1C | - | - | - | 18 | -
CS(=O)(=O)N(CCc1ccccc1)CC(=O)N1CCN(c2ccc(F)cc2)CC1 | - | - | - | - | -
COC1(OC)C(/C=C/c2ccc(C)cc2)C(C#N)(C#N)C1(OC)OC (stereo not drawn) | - | - | - | 12 | -
CN1CCN(Cc2cc(Cl)c3cccnc3c2OC(=O)c2cccs2)CC1 | 3.7 | . | - | . | .
COc1cc2cc(CN(C(=O)NC3CCCCC3)C3CCCC3)c(=O)[nH]c2cc1OC | - | - | - | - | -
CCN(CC)CCn1c(=N)n(CCO)c2ccccc21 | - | - | - | - | -
COc1ccc(-c2nc3ccccc3c(=O)n2CCOc2cc(C)ccc2C)cc1 | - | . | - | . | .
CCNc1nc(N)nc(-c2cc(Cl)ccc2O)n1 | 5.2 | . | - | . | .
CCCCNc1c2c3c(cccc3n(C)c1=O)C(=O)c1ccccc1-2 | - | - | - | 16 | -
O=C(NN1CCOCC1)c1cc(-c2cccs2)nc2ccccc12 | - | . | - | . | .
COc1ccc(-c2csc3nc(C)n(-n4cccc4)c(=O)c23)cc1OC | - | - | - | - | -
SMILES | HCT116 bCat-KO | HUVEC inhibit | HCT116 PTEN-null | H69AR growth 86K | Fibroblast inh
O=C(O)CC(NC(=O)C1c2ccccc2Oc2ccccc21)c1ccc(Cl)cc1 (stereo not drawn) | - | . | - | . | .
Cc1[nH]nc2c1C(c1cc(Br)cs1)C(C#N)=C(N)O2 (stereo not drawn) | 2.0 | . | 2.1 | . | .
CCOc1cc(/C=N/NC(=O)CSc2nnc(C)s2)ccc1OCc1ccccc1Cl | - | . | - | . | .
CCOC(=O)CSc1c(-c2ccc(Cl)cc2)[nH]c2ccccc12 | - | . | - | . | .
Nc1cccc(Nc2nc(OC(C(F)(F)F)C(F)(F)F)nc(OC(C(F)(F)F)C(F)(F)F)n2)c1 | - | - | 2.4 | 1.5 | -
O=C(Cn1cnc([N+](=O)[O-])c1)Nc1cc(Oc2ccc(Cl)cc2Cl)cc([N+](=O)[O-])c1 | - | - | - | 9.9 | -
CCCCC(=O)NC(c1cccc([N+](=O)[O-])c1)c1c(OC(C)=O)ccc2ccccc12 (stereo not drawn) | - | - | - | 4.6 | -
O=S(=O)(c1ccc(N2CCC(c3ccc(Cl)cc3)=N2)cc1)N(CCO)CCO | - | - | - | 12.6 | -
Cc1ccccc1OCc1nc2ccccc2c(=O)n1/N=C/c1cn[nH]c1-c1ccccc1 | - | . | - | . | .
Nc1c(C(=O)NCCN2CCOCC2)c2nc3ccccc3nc2n1-c1ccc2c(c1)OCO2 | - | - | - | 36 | -
CCOC(=O)C1=C(O)/C(=C/c2ccc(CNC(=O)C(=O)Nc3ccc(C)cc3)o2)N=C1C | - | 2.3 | - | 36.2 | 7.4
